Bioassay records from PubChem BioAssay.
NR2E3 ag-1: activates human NR2E3 receptor; Q9Y5X4; CHO-S Gal4-NCOR/VP16-NR2E3 two-hybrid, luciferase; inhibition of corepressor binding, % at 3.98 µM; 0.35% of 360,000 active; AID 602229;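 active = inhibition above the mean of all tested compounds plus 3 SD, cut at about 70% in these data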;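 note: 0% = DMSO with NR2E3 transfected cells and 100% = cells lacking NR2E3 construct; higher means lower luciferase signal from less NR2E3 corepressor binding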
NR2E3 ag-2: activates human photoreceptor nuclear receptor NR2E3; Q9Y5X4; GST-NR2E3/biotin-RetCOR TR-FRET, 1536-well; inhibition of corepressor binding, % at 4.78 µM; 0.12% of 320,000 active; AID 2300;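 active = percent inhibition above the cutoff of mean plus 3 SD of all tested compounds, set per screening campaign, cut at about 20% in these data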;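 note: 0% = DMSO wells and 100% = biotin wells as full block of FRET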
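Test system: GST-NR2E3 and biotin-RetCOR proteins | Quantity: 1.35 nM GST-tagged NR2E3 final | Medium: Tris pH 7.5 | Also added: 7 nM biotin-RetCOR | Dosing: Compound at 4.8 µM, single dose | Timing: 5 h at 4 °C | Detection: Time-resolved FRET | Read-out basis: Percent inhibition | Benchmarks: Biotin wells as high control, 0.6% DMSO wells as low control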
ADAM17 inh: inhibitors of human ADAM17; P78536; recombinant ADAM17, EDANS/DABCYL FRET peptide cleavage; inhibition, % at 6.95 µM; 0.83% of 370,000 active;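 active = inhibition above the mean of compounds lying between control limits plus 3 SD, set per campaign, cut at about 8.5% in these data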;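 note: 0% = DMSO-only wells as the low control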
Target sequence (P78536 215-824 limits assumed): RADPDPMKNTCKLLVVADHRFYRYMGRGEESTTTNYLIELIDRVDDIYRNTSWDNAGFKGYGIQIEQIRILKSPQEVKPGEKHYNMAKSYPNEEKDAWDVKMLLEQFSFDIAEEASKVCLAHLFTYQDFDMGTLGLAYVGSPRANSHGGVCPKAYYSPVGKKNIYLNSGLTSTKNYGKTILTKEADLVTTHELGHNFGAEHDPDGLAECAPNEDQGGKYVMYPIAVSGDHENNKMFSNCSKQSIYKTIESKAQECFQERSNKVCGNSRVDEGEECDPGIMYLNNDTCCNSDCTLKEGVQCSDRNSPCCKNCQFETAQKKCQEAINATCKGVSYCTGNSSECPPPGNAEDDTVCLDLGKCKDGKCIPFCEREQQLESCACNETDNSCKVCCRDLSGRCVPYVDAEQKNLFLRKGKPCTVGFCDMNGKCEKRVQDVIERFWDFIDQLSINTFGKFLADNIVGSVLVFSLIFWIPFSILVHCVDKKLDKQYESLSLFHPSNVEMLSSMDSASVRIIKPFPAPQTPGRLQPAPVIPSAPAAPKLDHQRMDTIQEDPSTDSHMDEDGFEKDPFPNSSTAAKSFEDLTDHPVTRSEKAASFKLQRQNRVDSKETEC
ADAM10 inh: inhibitors of human ADAM10 | O14672 | recombinant ADAM10, EDANS/DABCYL FRET peptide cleavage, 3 h | inhibition, % at 7 µM | 0.62% of 370,000 active;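 active = inhibition above a per-campaign cutoff equal to the mean of compounds falling between control-based bounds plus 3 SD, cut at about 20% in these data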;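 note: 0% = DMSO wells while the 100% control is not disclosed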
proKLK7 act: activators of human kallikrein-7 zymogen. P49862. purified proKLK7, EDANS-DABCYL substrate fluorescence; 100% is mature enzyme control, 0% vehicle. activation, % at 7 µM. 0.9% of 370,000 active;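 active = activation above the mean of all tested compounds plus 3 SD, computed per campaign excluding outliers beyond control limits, cut at about 13% in these data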
JMJD2C inh: human JMJD2C demethylase inhibition | Q9H3R0 | GST-JMJD2C(1-420) H3K9me3 demethylation, DELFIA europium | inhibition, % at 2.35 µM | 0.069% of 330,000 active;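 active = more than half of a compound's replicate wells show inhibition beyond 50%, single wells judged on their own value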;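 note: signal counts dimethyl H3K9 product captured on neutravidin plate; 0% = median of DMSO wells and 100% = 0.3 times that DMSO median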
NR2E3 ag confirm: NR2E3 (human) agonism, confirmation; shares compounds with NR2E3 ag-2; 39% of 360 active; activation (reported as inhibition), % at 3.98 µM; cell-free NR2E3 corepressor release, TR-FRET, 5 h; in the data active = activation above about 20%
PPARg-NCOR2 ag: counter-screen for NR2E3 agonists: human PPARgamma-NCOR2 interaction agonists; inhibition, % at 3.98 µM; shares compounds with NR2E3 ag-2; 45% of 360 active; TR-FRET PPARg-NCOR2 coregulator interaction, biochemical; AID 504787; in the data active = inhibition above about 20%;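 note: 0% = DMSO vehicle and 100% = wells without protein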
* = called active by the depositor. Shown are actives, neighbours in structure and some others; about 2.5% of the full set was active somewhere.

How did CCOC(=O)CC1C(=O)NCCN1C(=O)c1cccc(OC)c1 (stereo unspecified) do in these assays?
NR2E3 ag-1: -9; NR2E3 ag-2: -3; ADAM17 inh: 0; ADAM10 inh: 9; proKLK7 act: 1; JMJD2C inh: 4

What do the screens show for `CC(C)N(Cc1cn(Cc2ccccc2)nn1)S(=O)(=O)c1ccccc1Br`?
ADAM17 inh: -1; ADAM10 inh: 5; proKLK7 act: 0

How did Cc1cc(SCC(=O)NC2CCCC2)nc2ccccc12 do in these assays?
NR2E3 ag-1: -10; NR2E3 ag-2: 22*; ADAM17 inh: 1; ADAM10 inh: -1; proKLK7 act: 0; JMJD2C inh: -14; NR2E3 ag confirm: 8; PPARg-NCOR2 ag: 5

Results for Cc1ccc(C)n1-c1ccc(C(=O)O)cc1 ?
NR2E3 ag-2: 23*; JMJD2C inh: -13; NR2E3 ag confirm: 15; PPARg-NCOR2 ag: -4

How did CCOc1ccccc1NC(=O)COC(=O)Cc1ccc(-c2ccccc2)cc1 do in these assays?
NR2E3 ag-1: -24; NR2E3 ag-2: -1; ADAM17 inh: 5; ADAM10 inh: 11; proKLK7 act: 0; JMJD2C inh: -16

What do the screens show for `O=C(NN1C(=O)/C(=C/C=C/c2ccco2)SC1=S)c1ccncc1`?
NR2E3 ag-1: -16; NR2E3 ag-2: 25*; ADAM17 inh: -2; ADAM10 inh: 1; proKLK7 act: 0; JMJD2C inh: -14; NR2E3 ag confirm: 1; PPARg-NCOR2 ag: 8

Results for COc1cccc(C2/C(=C(/O)c3ccc4c(c3)OCO4)C(=O)C(=O)N2CCN2CCOCC2)c1 (stereo unspecified) ?
NR2E3 ag-1: -11; NR2E3 ag-2: 30*; ADAM17 inh: -3; ADAM10 inh: -6; proKLK7 act: 1; JMJD2C inh: -4; NR2E3 ag confirm: 29*; PPARg-NCOR2 ag: 27*

How did COc1ccc(NC(=S)Nc2ccc3nsnc3c2)cc1 do in these assays?
NR2E3 ag-1: -74; NR2E3 ag-2: 29*; ADAM17 inh: -1; ADAM10 inh: -11; proKLK7 act: 1; JMJD2C inh: 1; NR2E3 ag confirm: -9; PPARg-NCOR2 ag: -9

What do the screens show for `COc1ccc2nc(NC(=O)CSc3nc4ccccc4o3)sc2c1`?
NR2E3 ag-1: 14; NR2E3 ag-2: 20*; ADAM17 inh: 4; ADAM10 inh: -7; proKLK7 act: -1; JMJD2C inh: -4; NR2E3 ag confirm: 9; PPARg-NCOR2 ag: 16

Results for CCc1cc2cc3c(cc2nc1SCC(=O)Nc1cc(C)on1)OCO3 ?
NR2E3 ag-1: -14; NR2E3 ag-2: 23*; ADAM17 inh: -4; ADAM10 inh: 3; proKLK7 act: 0; JMJD2C inh: 5; NR2E3 ag confirm: 51*; PPARg-NCOR2 ag: 62*

Results for C=CCN(CC=C)Cc1c(O)ccc2c1oc(=O)c1ccccc12 ?
NR2E3 ag-1: -34; NR2E3 ag-2: 34*; ADAM17 inh: -9; ADAM10 inh: -16; proKLK7 act: 1; JMJD2C inh: 79*; NR2E3 ag confirm: 14; PPARg-NCOR2 ag: -4

How did O=C(CSc1nc(Cc2ccccc2)nc2ccccc12)Nc1ccc2c(c1)OCCO2 do in these assays?
NR2E3 ag-1: 18; NR2E3 ag-2: 28*; ADAM17 inh: 0; ADAM10 inh: 2; proKLK7 act: 0; JMJD2C inh: 88; NR2E3 ag confirm: -4; PPARg-NCOR2 ag: 17

How did CCN(C[C@H]1N[C@@](C)(C(=O)OC)[C@H]2C(=O)N(C)C(=O)[C@@H]12)C(=O)c1ccccc1 do in these assays?
NR2E3 ag-1: -38; ADAM17 inh: -3; ADAM10 inh: -16; proKLK7 act: -1

How did Cc1cc(N2C(=O)C(O)=C(C(=O)c3ccco3)C2c2ccccc2F)no1 (stereo unspecified) do in these assays?
NR2E3 ag-1: -17; NR2E3 ag-2: 28*; ADAM17 inh: -4; ADAM10 inh: -15; proKLK7 act: 0; JMJD2C inh: 3; NR2E3 ag confirm: 12; PPARg-NCOR2 ag: 13

How did CSc1ncc(C(=O)Nc2cccnc2)c(C(F)(F)F)n1 do in these assays?
NR2E3 ag-1: -43; ADAM17 inh: -8; ADAM10 inh: -9; proKLK7 act: 0; JMJD2C inh: -1

Results for O=C(O)c1cc2ccccc2c2cc(Br)ccc12 ?
NR2E3 ag-1: -11; NR2E3 ag-2: 23*; ADAM17 inh: -4; ADAM10 inh: 2; proKLK7 act: 0; JMJD2C inh: 3; NR2E3 ag confirm: 19; PPARg-NCOR2 ag: 56*

Results for Cn1cc([N+](=O)[O-])c(C(=O)NC2CCCCCCC2)n1 ?
NR2E3 ag-1: 14; NR2E3 ag-2: 3; ADAM17 inh: -5; ADAM10 inh: -3; proKLK7 act: 0; JMJD2C inh: 16

How did CC(/C=N\NC(=O)c1ccc2c(c1)OCO2)c1ccccc1 (stereo unspecified) do in these assays?
NR2E3 ag-1: -86; NR2E3 ag-2: -1; ADAM17 inh: -3; ADAM10 inh: -4; proKLK7 act: 0; JMJD2C inh: 5

How did CCOC(=O)c1c[nH]c2ccc3ccccc3c2c1=O do in these assays?
NR2E3 ag-1: -34; NR2E3 ag-2: 3; ADAM17 inh: -1; ADAM10 inh: 0; proKLK7 act: 0; JMJD2C inh: 2

What do the screens show for `CCN(c1ccccc1)S(=O)(=O)c1cc(NC(=O)CN2CCN(C)CC2)ccc1Cl`?
NR2E3 ag-1: -8; ADAM17 inh: -1; ADAM10 inh: -2; proKLK7 act: -1; JMJD2C inh: 3

Results for N#CC(=C=[N-])C1=C(C#N)C(c2ccccc2F)C([n+]2ccccc2)C(O)(C2CC2)N1 (stereo unspecified) ?
NR2E3 ag-1: -14; NR2E3 ag-2: 29*; ADAM17 inh: -14; ADAM10 inh: -50; proKLK7 act: 1; JMJD2C inh: 13; NR2E3 ag confirm: -7; PPARg-NCOR2 ag: 3

What do the screens show for `CC(C)(C)OC(=O)NN1CC(=O)N2Cc3ccccc3C[C@@H]2C1=O`?
NR2E3 ag-1: 21; NR2E3 ag-2: 1; ADAM17 inh: -2; ADAM10 inh: -9; proKLK7 act: 0; JMJD2C inh: 0

What do the screens show for `CN1CCN(NC(=O)c2cc(-c3ccc(Br)s3)nc3ccccc23)CC1`?
NR2E3 ag-1: -9; NR2E3 ag-2: 26*; ADAM17 inh: -104; ADAM10 inh: -341; proKLK7 act: 5; JMJD2C inh: -2; NR2E3 ag confirm: 16; PPARg-NCOR2 ag: 20*
